Experimental data published in ChEMBL document CHEMBL1125428, “Development of 2,3-dihydro-6-(3-phenoxypropyl)-2-(2-phenylethyl)-5-benzofuranol (L-670,630) as a potent and orally active inhibitor of 5-lipoxygenase” (J Med Chem, 1992).

What was measured:
Rattus norvegicus [1] = experiment: Total radioactivity in tissues of male sd rats dosed intravenously with H-labeled compound at 21 mg/kg after 4 hr in lung; assay type: functional; settings: route intravenous
Method in brief: (§1)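 ³H label in the phenoxy ring, dissolved in PEG-400, specific activity 3.96 μCi/mg, given iv via femoral vein at 21 mg/kg to male Sprague-Dawley rats. Animals were killed at 2, 10, 30 min, 1, 2 and 4 h. Tissues from each group were pooled and homogenized, and total radioactivity was measured by combustion, averaged over duplicate combustions. Results are expressed as μg equiv/g. Two or three rats were used per time point.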

Rattus norvegicus [2] = experiment: Total radioactivity in tissues of male sd rats dosed orally with H-labeled compound at 21 mg/kg after 4 hr in liver; assay type: functional; settings: route oral
Method in brief: (§2)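 Male Sprague-Dawley rats received ³H-labelled drug (phenoxy ring, 3.96 μCi/mg) in PEG-400 by gavage at 21 mg/kg. Animals were killed at 5, 15, 30 min and at 1, 2, 4, 24 and 48 h. Homogenates were pooled per group, and total radioactivity was measured as the mean of duplicate combustions, in μg equiv/g. Two or three rats were used per point, except one rat at 24 and 48 h.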

Rattus norvegicus [3] = experiment: Total radioactivity in tissues of male sd rats dosed orally with H-labeled compound at 21 mg/kg after 1 hr in plasma; assay type: functional; settings: route oral; method in brief: as §2
Rattus norvegicus [4] = species: Rattus norvegicus; experiment: Effective dose against antigen induced dyspnea in hyperactive inbred rat at a dose of […]; assay type: functional
Rattus norvegicus [5] = experiment: Total radioactivity in tissues of male sd rats dosed intravenously with H-labeled compound at 21 mg/kg after 2 hr in plasma; assay type: functional; settings: route intravenous
Canis familiaris = species: Canis familiaris; experiment: Effect on methemoglobin formation in canine venous blood containing heparin; assay type: functional, Canis lupus familiaris
Rattus norvegicus [6] = experiment: Total radioactivity in tissues of male sd rats dosed orally with H-labeled compound at 21 mg/kg after 4 hr in lung; assay type: functional; settings: route oral; method in brief: as §2
Rattus norvegicus [7] = experiment: Total radioactivity in tissues of male sd rats dosed intravenously with H-labeled compound at 21 mg/kg after 2 hr in lung; assay type: functional; settings: route intravenous
Method in brief: (§3)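 Male Sprague-Dawley rats given ³H compound iv via femoral vein in PEG-400, 21 mg/kg, 3.96 μCi/mg. Killed at 2, 10, 30 min, 1, 2 and 4 h. Total radioactivity measured by combustion of composited tissue homogenates, in duplicate. Two or three rats per time point, one at 10 and 30 min.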

Rattus norvegicus [8] = experiment: Total radioactivity in tissues of male sd rats dosed orally with H-labeled compound at 21 mg/kg after 24 hr r in kidney; assay type: functional; settings: route oral; method in brief: as §2
Rattus norvegicus [9] = experiment: Total radioactivity in tissues of male sd rats dosed orally with H-labeled compound at 21 mg/kg after 15 min in liver; assay type: functional; settings: route oral; method in brief: as §2
Rattus norvegicus [10] = experiment: Total radioactivity in tissues of male sd rats dosed orally with H-labeled compound at 21 mg/kg after 5 min in plasma; assay type: functional; settings: route oral; method in brief: as §2
Rattus norvegicus [11] = experiment: Total radioactivity in tissues of male sd rats dosed intravenously with H-labeled compound at 21 mg/kg after 2 min in liver; assay type: functional; settings: route intravenous; method in brief: as §3
Rattus norvegicus [12] = experiment: Total radioactivity in tissues of male sd rats dosed intravenously with H-labeled compound at 21 mg/kg after 30 min in liver; assay type: functional; settings: route intravenous; method in brief: as §3
Rattus norvegicus [13] = experiment: Total radioactivity in tissues of male sd rats dosed orally with H-labeled compound at 21 mg/kg after 5 min in liver; assay type: functional; settings: route oral; method in brief: as §2
[14] = Measure of AUCpo/AUCiv x 100% of the parent compound before (free) and after (total) beta-glucuronidase treatment; total 54%; assay type: ADME, organism-based; settings: in vivo, po; read-out: Bioavailabiility
Rattus norvegicus [15] = experiment: Total radioactivity in tissues of male sd rats dosed intravenously with H-labeled compound at 21 mg/kg after 30 min in lung; assay type: functional; settings: route intravenous; method in brief: as §3
Rattus norvegicus [16] = experiment: Total radioactivity in tissues of male sd rats dosed intravenously with H-labeled compound at 21 mg/kg after 10 min in kidney; assay type: functional; settings: route intravenous; method in brief: as §3
Rattus norvegicus [17] = experiment: Total radioactivity in tissues of male sd rats dosed intravenously with H-labeled compound at 21 mg/kg after 2 hr in liver; assay type: functional; settings: route intravenous; method in brief: as §3
Rattus norvegicus [18] = experiment: Total radioactivity in tissues of male sd rats dosed intravenously with H-labeled compound at 21 mg/kg after 4 hr in plasma; assay type: functional; settings: route intravenous; method in brief: as §1
Rattus norvegicus [19] = experiment: Total radioactivity in tissues of male sd rats dosed orally with H-labeled compound at 21 mg/kg after 5 min in lung; assay type: functional; settings: route oral; method in brief: as §2
Rattus norvegicus [20] = experiment: Total radioactivity in tissues of male sd rats dosed intravenously with H-labeled compound at 21 mg/kg after 10 min in lung; assay type: functional; settings: route intravenous; method in brief: as §3
Rattus norvegicus [21] = experiment: Total radioactivity in tissues of male sd rats dosed orally with H-labeled compound at 21 mg/kg after 15 min in plasma; assay type: functional; settings: route oral; method in brief: as §2
Rattus norvegicus [22] = experiment: Total radioactivity in tissues of male sd rats dosed intravenously with H-labeled compound at 21 mg/kg after 10 min in plasma; assay type: functional; settings: route intravenous
Rattus norvegicus [23] = experiment: Total radioactivity in tissues of male sd rats dosed orally with H-labeled compound at 21 mg/kg after 24 hr r in lung; assay type: functional; settings: route oral; method in brief: as §2
Rattus norvegicus [24] = species: Rattus norvegicus; experiment: Percentage inhibition against antigen induced dyspnea in hyperactive inbred rat at a dose of […]; assay type: functional; settings: dose 0.15 mg/kg
Rattus norvegicus [25] = experiment: Total radioactivity in tissues of male sd rats dosed intravenously with H-labeled compound at 21 mg/kg after 2 hr in kidney; assay type: functional; settings: route intravenous; method in brief: as §3
Rattus norvegicus [26] = experiment: Total radioactivity in tissues of male sd rats dosed orally with H-labeled compound at 21 mg/kg after 15 min in lung; assay type: functional; settings: route oral; method in brief: as §2
Rattus norvegicus [27] = experiment: Total radioactivity in tissues of male sd rats dosed orally with H-labeled compound at 21 mg/kg after 5 min in kidney; assay type: functional; settings: route oral; method in brief: as §2
Rattus norvegicus [28] = experiment: Percentage inhibition against antigen induced dyspnea in hyperactive inbred rat at a dose of 0.05 mg/kg; assay type: functional
Method in brief: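 Inbred hyperreactive rats, six per group, dosed po 2 h before aerosol ovalbumin challenge, with drug suspension or vehicle (0.4% Methocel/0.5% Tween 80, 10 mL/kg). Methysergide 3 mg/kg iv given 5 min before antigen. Dyspnea duration recorded by pneumotachograph. % inhibition of duration is relative to vehicle controls. Student's t test used; ED50 from linear regression.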

Rattus norvegicus [29] = experiment: Total radioactivity in tissues of male sd rats dosed intravenously with H-labeled compound at 21 mg/kg after 1 hr in kidney; assay type: functional; settings: route intravenous; method in brief: as §3
Rattus norvegicus [30] = experiment: Total radioactivity in tissues of male sd rats dosed orally with H-labeled compound at 21 mg/kg after 1 hr in lung; assay type: functional; settings: route oral; method in brief: as §2
Rattus norvegicus [31] = experiment: Total radioactivity in tissues of male sd rats dosed orally with H-labeled compound at 21 mg/kg after 4 hr in plasma; assay type: functional; settings: route oral; method in brief: as §2
[32] = biological target: Arachidonate 5-lipoxygenase (Homo sapiens); experiment: Inhibitory activity of LTB4 production in human PMN
Rattus norvegicus [33] = experiment: Total radioactivity in tissues of male sd rats dosed intravenously with H-labeled compound at 21 mg/kg after 1 hr in liver; assay type: functional; settings: route intravenous; method in brief: as §3
[34] = Peak concentration of drug in rat plasma after oral dosing at 20 mg/kg. Concentration of parent compound was measured before (free) and after (total) beta-glucuronidase treatment; total 0.5 uM; assay type: ADME, organism-based; set-up: dose 20 mg/kg, route oral; settings: read-out: Plasma level

Oc1cc2c(cc1CCCOc1ccccc1)OC(CCc1ccccc1)C2 (stereo not given)
Total radioactivity (Rattus norvegicus [1]): 5 ug equiv g-1
Total radioactivity (Rattus norvegicus [2]): 13.77 ug equiv g-1
Total radioactivity (Rattus norvegicus [3]): 1.41 ug equiv g-1
ED50 at […] (Rattus norvegicus [4]): 0.06 mg/kg
Total radioactivity (Rattus norvegicus [5]): 0.88 ug equiv g-1
Formation (Canis familiaris): 4%
Total radioactivity (Rattus norvegicus [6]): 1.74 ug equiv g-1
Total radioactivity (Rattus norvegicus [7]): 1.6 ug equiv g-1
Total radioactivity (Rattus norvegicus [8]): 0.15 ug equiv g-1
Total radioactivity (Rattus norvegicus [9]): 7.82 ug equiv g-1
Total radioactivity (Rattus norvegicus [10]): 7.74 ug equiv g-1
Total radioactivity (Rattus norvegicus [11]): 142.77 ug equiv g-1
Total radioactivity (Rattus norvegicus [12]): 41.11 ug equiv g-1
Total radioactivity (Rattus norvegicus [13]): 12.12 ug equiv g-1
bioavailability [14]: 5%
Total radioactivity (Rattus norvegicus [15]): 56.91 ug equiv g-1
Total radioactivity (Rattus norvegicus [16]): 54.13 ug equiv g-1
Total radioactivity (Rattus norvegicus [17]): 3.31 ug equiv g-1
Total radioactivity (Rattus norvegicus [18]): 1.18 ug equiv g-1
Total radioactivity (Rattus norvegicus [19]): 473.13 ug equiv g-1
Total radioactivity (Rattus norvegicus [20]): 75.08 ug equiv g-1
Total radioactivity (Rattus norvegicus [21]): 1.08 ug equiv g-1
Total radioactivity (Rattus norvegicus [22]): 9.65 ug equiv g-1
Total radioactivity (Rattus norvegicus [23]): 0.1 ug equiv g-1
inhibition in vivo at […] (Rattus norvegicus [24]): 55%
Total radioactivity (Rattus norvegicus [25]): 1.24 ug equiv g-1
Total radioactivity (Rattus norvegicus [26]): 190.97 ug equiv g-1
Total radioactivity (Rattus norvegicus [27]): 9.12 ug equiv g-1
inhibition in vivo at 0.05 mg/kg (Rattus norvegicus [28]): 50%
Total radioactivity (Rattus norvegicus [29]): 11.78 ug equiv g-1
Total radioactivity (Rattus norvegicus [30]): 3.58 ug equiv g-1
Total radioactivity (Rattus norvegicus [31]): 3.27 ug equiv g-1
IC50 [32]: 6 nM
Total radioactivity (Rattus norvegicus [33]): 26.77 ug equiv g-1
Cmax [34]: 300 nM
